# STK33 kinase inh: human STK33 kinase inhibition. inhibition, % at 10 µM. purified STK33, MBP phosphorylation, ADP-Glo luminescence. Q9BYT3. 320,000 compounds, 0.073% hits;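 active = inhibition at or above 25%, using the most active replicate where run in duplicate; inactive = inhibition below 25%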
# Target sequence (Q9BYT3 whole entry, looked up): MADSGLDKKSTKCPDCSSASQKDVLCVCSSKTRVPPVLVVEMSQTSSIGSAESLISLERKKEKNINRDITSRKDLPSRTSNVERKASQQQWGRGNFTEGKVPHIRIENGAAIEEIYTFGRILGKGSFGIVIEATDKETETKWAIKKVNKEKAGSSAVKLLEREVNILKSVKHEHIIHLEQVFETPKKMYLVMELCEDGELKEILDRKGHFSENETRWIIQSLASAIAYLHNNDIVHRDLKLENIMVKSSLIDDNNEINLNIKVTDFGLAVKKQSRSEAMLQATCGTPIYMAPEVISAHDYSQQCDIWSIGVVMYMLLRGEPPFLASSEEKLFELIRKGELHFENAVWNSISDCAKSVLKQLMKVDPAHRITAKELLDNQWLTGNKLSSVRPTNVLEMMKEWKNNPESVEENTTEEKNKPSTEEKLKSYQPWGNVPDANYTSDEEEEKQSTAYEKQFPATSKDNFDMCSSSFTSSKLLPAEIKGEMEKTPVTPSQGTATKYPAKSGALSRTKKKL
# PolyA inh: inhibitors of polyadenylation in S. cerevisiae. AID 1875. activity score, % at 12 µM. 300,000 compounds, 0.02% hits. S. cerevisiae SKY197-pL101 polyadenylation reporter, beta-gal luminescence; efflux-impaired pdr1/pdr3 knockout yeast; score 100 = 6 SD above DMSO;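 active = lowest replicate activity score at least 50, where 100 means six control SD above control mean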;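 also: yeast exposed to compound for 9 h at 30 °C; higher score means more reporter readthrough which indicates perturbed polyadenylation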
# GSK3A inh: blocks human GSK-3 alpha kinase. P49840. ADP-Glo luminescence, 60 min. inhibition, % at 10 µM. 320,000 compounds, 0.1% hits. AID 2650;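 active = more than half of replicates show inhibition above 20%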;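 also: GST-tagged GSK-3 alpha with peptide substrate and 25 µM ATP; 0% = DMSO neutral wells and 100% = GW8510 positive control wells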
# GSK3B inh: blocks human GSK3beta kinase activity | GST-GSK3beta kinase, ADP-Glo luminescence, 60 min; active compounds read low | activity score (negative = inhibition), % at 10 µM | 300,000 compounds, 0.038% hits | AID 2097;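 active = more than half of replicate wells score below -50%, meaning over 50% inhibition versus plate controls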;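 also: 0% = median DMSO wells and -100% = median GW8510 positive control wells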
#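 test system = GST-tagged human GSK3beta kinase, cell-free | reagent = 25 µM ATP with peptide substrate | dosing = one dose of 10 µM per compound | schedule = 60 min reaction, RT | detection = luminescent ADP-Glo measurement of ADP formed | control set = DMSO neutral wells and GW8510 at 20 µM as positive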
# Efflux pump mplx: inhibitors of Candida antifungal efflux pumps expressed in yeast. S. cerevisiae Candida pump triplex, Nile Red efflux. inhibition, % at 10 µM. 330,000 compounds, 0.44% hits. AID 485275;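 active = plate passing quality check with inhibition over a set limit, or well fluorescence over plate mean plus 4 SD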;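 also: Nile Red retained in pooled yeast measured as flow cytometry median fluorescence; 0% = buffer negative control and 100% = Enniatin B positive control; higher means more Nile Red kept so more efflux inhibition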
# Cmpd fluor yeast: flagged as fluorescent in efflux inhibitor counter-screen | S. cerevisiae AD/pABC3, compound fluorescence, flow cytometry | 1,700 compounds, 4% hits | AID 588517 | fluorescence ratio to DMSO, % at 10 µM | shares compounds with Efflux pump mplx;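 active = fluorescence ratio to DMSO above its plate's cutoff, the plate mean ratio plus 5 SD, cut at about 210% in these data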;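 also: unstained yeast with no Nile Red so the signal is compound autofluorescence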
# Mdr1 pump inh: blocks the Candida albicans Mdr1 efflux pump in yeast; shares compounds with Efflux pump mplx; S. cerevisiae AD/CaMDR1, Nile Red efflux, flow cytometry; inhibition, % at 10 µM; 1,700 compounds, 1% hits; in the data active = inhibition above about 26%;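 also: 0% = DMSO vehicle and 100% = reference inhibitor; higher means more Nile Red retained so more efflux inhibition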
# CaCdr2 efflux inh: Candida Cdr2 efflux pump inhibition. shares compounds with Efflux pump mplx. S. cerevisiae AD/CaCDR2, Nile Red retention, flow cytometry. Nile Red retention ratio vs DMSO, % at 10 µM. 1,700 compounds, 4% hits; in the data active = Nile Red retention ratio vs DMSO above about 190%;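 also: higher ratio means more blocking of Cdr2 efflux of the dye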
# CaCdr1 efflux inh: inhibitors of Candida albicans Cdr1 efflux pump | shares compounds with Efflux pump mplx | S. cerevisiae AD/CaCDR1, Nile Red efflux, flow cytometry | inhibition, % at 10 µM | 1,700 compounds, 1% hits | AID 588522;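 active = inhibition above the screen-wide mean plus twice its standard deviation, cut at about 32% in these data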
# Numbers without * were called inactive; x = not tested or not shown. Hits are enriched below; roughly 0.6% of the tested compounds scored in any of these assays.
SMILES,STK33 kinase inh,PolyA inh,GSK3A inh,GSK3B inh,Efflux pump mplx,Cmpd fluor yeast,Mdr1 pump inh,CaCdr2 efflux inh,CaCdr1 efflux inh
Cc1ccc(S(=O)(=O)NN2C(=O)/C(=C/c3cccs3)SC2=S)cc1,-1,-1,-8,1,0,98,0,87,0
Cc1ccccc1S(=O)(=O)Nc1nc2ccccc2nc1N1CCc2ccccc2C1,0,-23,-6,1,7.5*,93,0,101,0
CCOC(=O)Cn1nc(C)c(NC(=O)CCc2ccc(OC)cc2)c1C,-1,26,7,-3,0,x,x,x,x
O=C(NC(=S)Nc1ccccc1N1CCOCC1)c1ccc(-c2cccc(Cl)c2)o1,1,4,5,1,11*,105,0,89,0
O=C(O)c1cccc([N+](=O)[O-])c1C(=O)Nc1ccc2ccccc2c1,-1,-3,-4,x,0,x,x,x,x
O=C(CSc1n[nH]c(=O)n1-c1ccc2c(c1)OCCO2)Nc1ccccc1,1,1,13,1,0,x,x,x,x
COc1cc(/C=C/c2nc3ccccc3s2)cc(OC)c1O,2,-16,-3,-4,0.8*,81,0,85,0
CCOc1ccccc1-c1nc(C(N)=O)c2[nH]c(=O)n(-c3ccc(F)cc3)c2n1,-1,-16,4,6,1,101,0,120,0
CN1CCCC1CCNc1ccc2sc3ccccc3c(=O)c2c1 (stereo not drawn),44*,-12,15,-5,2.0*,254*,1,96,1
COc1ccc(C(=O)NC(=S)Nc2ccc3[nH]c(=O)[nH]c3c2)c(OC)c1,1,-22,-4,5,0,108,0,106,0
Cc1cc(C)nc(SCc2nnc(SCC(=O)Nc3ccc(C)c(C)c3)n2Cc2ccco2)n1,0,-8,0,-2,1.0*,219,1,100,9
Brc1ccc(-c2csc(NC3=NCCCCC3)n2)cc1,-1,-17,-2,2,7.6*,113,1,107,0
CCCC1(c2ccccc2)NC(=O)N(CC(=O)NCc2ccc(OC)cc2)C1=O (stereo not drawn),-1,-8,0,1,0,x,x,x,x
O=C(CN1C(=O)CC(c2ccccc2)S(=O)(=O)c2ccccc21)N1CCCC1 (stereo not drawn),-2,3,0,0,0,x,x,x,x
CCC1=NN2C(=N)/C(=C\c3ccc(SCc4ccco4)o3)C(=O)N=C2S1,5,-4,-1,0,0,x,x,x,x
COc1ccc2[nH]cc(/C=C/c3cc[n+](C)cc3)c2c1,0,-12,1,-4,2,419*,6,136,3
CN(C)c1ccc(N2C(=NC(=O)CCc3ccccc3)SC3CS(=O)(=O)CC32)cc1 (stereo not drawn),0,8,7,0,1.0*,121,1,99,0
O=C(NC1CCCCC1)c1cc2ccccc2cc1O,-1,-8,0,0,1.1*,99,0,108,0
C=CCNc1nc(N)c([N+](=O)[O-])c(Nc2ccccc2OC)n1,0,-42,22,-12,0,x,x,x,x
CC(=O)OCCCNc1cc(Sc2ccc(C)cc2)c2nonc2c1[N+](=O)[O-],-1,2,-2,-13,13*,88,0,103,1
COCO/C=C(\NC(C)=O)c1ccccc1,-2,x,-3,x,1.0*,115,0,104,0
O=C(O)c1cccc(-c2ccc(/C=c3/sc4nc5ccccc5n4c3=O)o2)c1,-1,0,-2,0,3.9*,133,0,262*,0
COc1cccc(CN(CC(=O)NCC2CCCO2)C(=O)CCC(=O)Nc2cc(C)on2)c1 (stereo not drawn),-1,-2,-1,2,0,124,0,110,0
O=C(c1ccoc1)N1CCC2(CC1)Oc1ccc(Cl)cc1C(=O)C21CC(c2ccc(Cl)cc2)=NO1 (stereo not drawn),12,-5,8,3,0,103,0,94,0
Cc1ccsc1C1C2=C(CCCC2=O)Nc2ncnn21 (stereo not drawn),-1,x,21,-9,0,x,x,x,x
SMILES,STK33 kinase inh,PolyA inh,GSK3A inh,GSK3B inh,Efflux pump mplx,Cmpd fluor yeast,Mdr1 pump inh,CaCdr2 efflux inh,CaCdr1 efflux inh
COc1ccccc1CNC(=O)COc1ccccc1OC,0,23,-3,-2,1.0*,108,0,100,0
COCC(=O)NC1CCN(C(=O)NCc2ccccc2)CC1,1,1,3,2,0,x,x,x,x
Cc1nn2c3c(cnc2c1-c1ccccc1)C(=O)CCC3,x,1,9,3,0.6*,106,0,103,0
Cc1cccc(Nc2nc(N)c([N+](=O)[O-])c(NCc3ccco3)n2)c1,2,3,5,-10,0,x,x,x,x
Cn1c(N2CCN(C(c3ccccc3)c3ccccc3)CC2)nc2ccccc21,2,-13,-2,-2,0.5*,99,0,104,0
O=C(Cc1ccc(Cl)cc1)NC(=S)Nc1ccccc1N1CCOCC1,0,x,-2,x,1.4*,112,0,102,0
Cc1cccc(NC(=O)CSc2nc(C)c(Cc3ccccc3)c(=O)[nH]2)c1C,0,-6,-5,1,2.1*,98,0,101,0
O=C(N/N=C/c1ccc2cccnc2c1)c1ccco1,1,4,-2,0,0,x,x,x,x
Cc1ccc(Cn2nnc3c(=O)[nH]c(C4CCN(S(=O)(=O)c5ccccc5F)CC4)nc32)cc1,1,30,0,-1,0,104,0,106,0
Cc1ccc(Nc2nc(Oc3ccc(OCc4ccccc4)nn3)nc(N3CCOCC3)n2)cc1,-2,0,-1,-4,0.7*,108,0,110,0
COc1ccc2c(c1)C(=O)N1[C@H]3c4cc(Cl)ccc4OC[C@@H]3[C@H](c3ccccc3)[C@]1(C)C(=O)N2,-1,x,-4,x,0,89,0,112,0
N#CC12C(N)=NC3(OCCO3)C1(C#N)C1=C(CCC1)NC2c1ccccc1 (stereo not drawn),1,-21,5,6,0,x,x,x,x
CNC(=O)c1ccccc1NC(=O)c1c(O)c2c([nH]c1=O)CCCC2,-2,5,0,x,0,x,x,x,x
COc1ccc(CCNC(=O)CSc2nnc(NC(C)=O)s2)cc1OC,-2,-4,1,2,0,x,x,x,x
CCOc1ccc(OCCCC(=O)ON=C(N)c2ccccc2C)cc1,-2,x,-1,x,0,x,x,x,x
Cc1cc(C(C#N)c2ccccc2)n2ncnc2n1 (stereo not drawn),-2,1,47,x,0,x,x,x,x
